Data: ChEMBL document CHEMBL1142960, “Synthesis and structure-activity relationships for 2,4-dinitrobenzamide-5-mustards as prodrugs for the Escherichia coli nfsB nitroreductase in gene therapy” (J Med Chem, 2007)
Converted amounts (≈) assume the structure as drawn.

Key:
[1] = Antiproliferative activity against human wild type Skov3 NTR-ve cells after 18 hrs; assay type: functional, cell-based
[2] = Stability in alpha MEM at 37 degC after 24 hrs; assay type: physicochemical; settings: read-out: Stability
Procedure, shortened: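 Percent parent compound remaining, by HPLC, after holding in α-MEM with 5% fetal calf serum at 37 °C for 24 h.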

WiDr [3] = experiment: Antiproliferative activity against human wild type WiDr NTR-ve cells after 18 hrs; assay type: functional, cell-based
V79 [4] = experiment: Antiproliferative activity against chinese hamster wild-type V79 NTR-ve cells after 18 hrs; assay type: functional, cell-based; settings: Cricetulus griseus, V79, 18 h
V79 [5] = experiment: Selectivity ratio of IC50 for V79 NTR-ve cells to IC50 for V79 NTRpuro cells; assay type: functional, Cricetulus griseus
EMT6 [6] = experiment: Antiproliferative activity against mouse EMT6 NTRpuro cells after 18 hrs; assay type: functional, cell-based; settings: EMT6, 18 h
V79 [7] = experiment: Clonogenic survival of 97% V79 NTRoua cells in co-cultures with 3% V79 NTRpuro cells after 5 hrs by MCL assay; assay type: functional, Cricetulus griseus
Procedure, shortened: (§1)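 Multicellular layer cocultures of 3% V79-NTRpuro activators and 97% V79oua NTR-ve targets (ouabain-resistant), exposed to prodrug for 5 h. MCLs were then trypsin-dissociated and plated in ouabain or puromycin selective media for clonogenic survival. C10 (10% survival) interpolated for activators and targets; AC/TC ratio derived. Mean with SEM or range over independent experiments.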

[8] = Selectivity ratio of IC50 for Skov3 NTR-ve cells to IC50 for Skov3 NTRneo cells; assay type: functional, Homo sapiens
[9] = Solubility in alpha MEM; assay type: physicochemical
Procedure, shortened: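 Solubility (mM) in α-MEM with 5% fetal calf serum at ambient temperature, measured by HPLC.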

WiDr [10] = experiment: Antiproliferative activity against human WiDr NTRneo cells after 18 hrs; assay type: functional, cell-based
EMT6 [11] = experiment: Selectivity ratio of IC50 for EMT6 NTR-ve cells to IC50 forEMT6 NTRpuro cells; assay type: functional, Mus musculus
WiDr [12] = experiment: Selectivity ratio of IC50 for WiDr NTR-ve cells to IC50 for WiDr NTRneo cells; assay type: functional, Homo sapiens
EMT6 [13] = experiment: Antiproliferative activity against mouse wild type EMT6 NTR-ve cells after 18 hrs; assay type: functional, cell-based; settings: EMT6, 18 h
EMT6 [14] = experiment: Antitumor activity against mixed mouse EMT6/EMT6 NTRpuro cells injected in CD1 nude mouse assessed as cell kill at 237 umol/kg, ip in DMSO after 18 hrs; assay type: functional
[15] = Toxicity in ip dosed CD1 nude mouse in DMSO; assay type: organism-based; settings: in vivo
Procedure, shortened: (§2)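 Maximum tolerated dose (MTD) determined in CD-1 nude mice after a single i.p. injection of prodrug, given in the vehicle named in each line.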

V79 [16] = experiment: Clonogenic survival of V79 NTRoua cells after 5 hrs by MCL assay; assay type: functional, Cricetulus griseus
V79 [17] = experiment: Antiproliferative activity against chinese hamster V79 NTRpuro cells after 18 hrs; assay type: functional, cell-based; settings: Cricetulus griseus, V79, 18 h
[18] = Partition coefficient at pH 7.4 by shake-flask method; assay type: physicochemical; settings: octanol/water
Procedure, shortened: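 Octanol-water partition coefficient by shake-flask at pH 7.4, reported with SEM.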

V79 [19] = experiment: Clonogenic survival of 3% V79 NTRpuro cells in co-cultures with 97% V79 NTRoua after 5 hrs by MCL assay; assay type: functional, Cricetulus griseus; procedure, shortened: as §1
[20] = Antiproliferative activity against human Skov3 NTRneo cells after 18 hrs; assay type: functional, cell-based; settings: SK-OV-3, 18 h
EMT6 [21] = experiment: Antitumor activity against mixed mouse EMT6/EMT6 NTRpuro cells injected in CD1 nude mouse assessed as cell kill at 178 umol/kg, ip in DMSO/PEG after 18 hrs; assay type: functional
[22] = Toxicity in ip dosed CD1 nude mouse in DMSO/PEG; assay type: organism-based; settings: in vivo; procedure, shortened: as §2
WiDr [23] = experiment: Antitumor activity against human 100% WiDr NTRneo tumor cells injected in CD1 nude mouse assessed as growth delay at >1330 umol/kg, ip in DMSO; assay type: functional
Procedure, shortened: (§3)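 WiDr-NTRneo tumours (100% NTR+ve, or 1:9 NTR+ve:NTR-ve mixtures) in CD-1 nude mice, given a single i.p. dose at MTD. Read-out is median growth delay to 15 mm mean diameter, plus tumours not palpable 100 days after treatment. Aziridine given at 200 µmol/kg as positive control in every experiment.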

WiDr [24] = experiment: Antitumor activity against human 100% WiDr NTRneo tumor cells injected in CD1 nude mouse assessed as growth delay at 562 umol/kg, ip in DMSO/PEG; assay type: functional; procedure, shortened: as §3
WiDr [25] = experiment: Antitumor activity against human 10% WiDr NTRneo/ 90% WiDr tumor cells injected in CD1 nude mouse assessed as growth delay at >1330 umol/kg, ip in DMSO; assay type: functional; procedure, shortened: as §3
EMT6 [26] = experiment: Antitumor activity against mixed mouse EMT6/EMT6 NTRpuro cells injected in CD1 nude mouse assessed as cell kill at 562 umol/kg, ip in DMSO/PEG after 18 hrs; assay type: functional
[27] = Toxicity in ip dosed CD1 nude mouse in DMA/PEG; assay type: organism-based; settings: in vivo; procedure, shortened: as §2
EMT6 [28] = experiment: Antitumor activity against mixed mouse EMT6/EMT6 NTRpuro cells injected in CD1 nude mouse assessed as cell kill at 560 umol/kg, ip in DMA/PEG after 18 hrs; assay type: functional
WiDr [29] = experiment: Antitumor activity against human 100% WiDr NTRneo tumor cells injected in CD1 nude mouse assessed as growth delay at 560 umol/kg, ip in DMA/PEG; assay type: functional; procedure, shortened: as §3
EMT6 [30] = experiment: Antitumor activity against mixed mouse EMT6/EMT6 NTRpuro cells injected in CD1 nude mouse assessed as cell kill at 1330 umol/kg, ip in DMSO/PEG after 18 hrs; assay type: functional
WiDr [31] = experiment: Antitumor activity against mixed human 10% WiDr NTRneo/ 90% WiDr tumor cells injected in CD1 nude mouse assessed as growth delay at 1330 umol/kg, ip in DMSO/PEG; assay type: functional; procedure, shortened: as §3
EMT6 [32] = experiment: Antitumor activity against mixed mouse EMT6/EMT6 NTRpuro cells injected in CD1 nude mouse assessed as cell kill at 133 umol/kg, ip in DMA/PEG after 18 hrs; assay type: functional
[33] = Toxicity in ip dosed CD1 nude mouse in sodium acetate; assay type: organism-based; settings: in vivo; procedure, shortened: as §2
EMT6 [34] = experiment: Antitumor activity against mixed mouse EMT6/EMT6 NTRpuro cells injected in CD1 nude mouse assessed as cell kill at 300 umol/kg, ip in acetate after 18 hrs; assay type: functional
WiDr [35] = experiment: Antitumor activity against human 100% WiDr NTRneo tumor cells injected in CD1 nude mouse assessed as growth delay at 300 umol/kg, ip in acetate; assay type: functional; procedure, shortened: as §3

Row | Compound | IC50 [1] | remaining at 24 h [2] | IC50 (WiDr [3]) | IC50 (V79 [4]) | Ratio IC50 (V79 [5]) | IC50 (EMT6 [6]) | Activity (V79 [7]) | Ratio IC50 [8] | solubility [9] | IC50 (WiDr [10]) | Ratio IC50 (EMT6 [11]) | Ratio IC50 (WiDr [12]) | IC50 (EMT6 [13]) | Activity (V79 [16]) | IC50 (V79 [17]) | logD [18] | Activity (V79 [19]) | IC50 [20] | MTD [22] | further results
1 | NC(=O)c1cc(N(CCCl)CCBr)c([N+](=O)[O-])cc1[N+](=O)[O-] | 226 µM | 62% | 150 µM | 139 µM | 237 | 0.1 µM | 8.2 µM | 280 | 630 µM (≈ 249 µg/mL) | 0.69 µM | 2190 | 236 | 150 µM | >300 µM | 0.59 µM | 1.61 | 3.4 µM | 0.84 µM | – | LCK (EMT6 [14]): >3.02; MTD [15]: 237 µmol/kg
2 | O=C(NCCCO)c1cc(N(CCCl)CCCl)c([N+](=O)[O-])cc1[N+](=O)[O-] | 948 µM | 108% | 518 µM | 555 µM | 77 | 1.02 µM | 150 µM | 146 | 4100 µM (≈ 1680 µg/mL) | 10 µM | 477 | 51 | 422 µM | 3300 µM | 7.7 µM | 1.49 | 95 µM | 6.5 µM | 178 µmol/kg | LCK (EMT6 [21]): 0.44
3 | NC(=O)c1cc(N(CCBr)CCBr)c([N+](=O)[O-])cc1[N+](=O)[O-] | 58 µM | 98% | 40 µM | 43 µM | 302 | 0.04 µM | 4.6 µM | 211 | – | 0.22 µM | 1110 | 174 | 48 µM | >50 µM | 0.18 µM | 1.97 | 3.3 µM | 0.33 µM | > 1330 µmol/kg | Activity (WiDr [23]): >84 days; Activity (WiDr [24]): >84 days; Activity (WiDr [25]): 20 days; MTD [15]: > 1330 µmol/kg; LCK (EMT6 [26]): 4.17
4 | O=C(NCC(O)CO)c1cc(N(CCCl)CCCl)c([N+](=O)[O-])cc1[N+](=O)[O-] (stereo not given) | 1710 µM | 100% | 984 µM | 1160 µM | 135 | 1.14 µM | 510 µM | 327 | 2900 µM (≈ 1230 µg/mL) | 14 µM | 803 | 79 | 839 µM | 3500 µM | 10 µM | 0.93 | 95 µM | 5.1 µM | – | MTD [27]: 560 µmol/kg; LCK (EMT6 [28]): 1.49; Activity (WiDr [29]): 75 days
5 | O=C(NCC(O)CO)c1cc(N(CCBr)CCBr)c([N+](=O)[O-])cc1[N+](=O)[O-] (stereo not given) | 283 µM | 102% | 166 µM | 275 µM | 828 | 0.08 µM | 98 µM | 1050 | 1700 µM (≈ 874 µg/mL) | 0.63 µM | 1670 | 313 | 132 µM | 675 µM | 0.34 µM | 1.25 | 18 µM | 0.28 µM | 1330 µmol/kg | LCK (EMT6 [30]): >3.36; Activity (WiDr [31]): 22 days
6 | O=C(NCCO)c1cc(N(CCCl)CCCl)c([N+](=O)[O-])cc1[N+](=O)[O-] | 1250 µM | – | 666 µM | 312 µM | 59 | 1.52 µM | 210 µM | 230 | 1000 µM (≈ 395 µg/mL) | 10 µM | 386 | 65 | 570 µM | >1000 µM | 12 µM | 1.38 | 95 µM | 5.9 µM | – | MTD [27]: 133 µmol/kg; LCK (EMT6 [32]): >2.02
7 | O=C(NCCN1CCOCC1)c1cc(N(CCCl)CCCl)c([N+](=O)[O-])cc1[N+](=O)[O-] | 383 µM | 100% | 243 µM | 201 µM | 1.6 | 30 µM | 3000 µM | 5 | 5200 µM (≈ 2410 µg/mL) | 149 µM | 8.9 | 1.7 | 242 µM | 3500 µM | 130 µM | 1.6 | 1500 µM | 82 µM | – | MTD [33]: 300 µmol/kg; LCK (EMT6 [34]): 0.07; Activity (WiDr [35]): 27 days
